Most compounds without a hit are left out; they make up all but 4.7% or so of the library.
MC4R antagonist – blocks human MC4R cAMP signaling. inhibition, % at 6.5 µM. AID 540295. 360,000 tested, 0.48% active. MC4R-expressing cells, MTII-stimulated cAMP, LANCE TR-FRET. P32245;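 active = inhibition above its plate's cutoff, the mean of tested wells on that plate plus 3 SD, cut at about 29% in these data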;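 also: 0% = Melanotan II alone and 100% = Melanotan II plus saturating MCL0020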
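material = U2OS cells stably expressing human melanocortin 4 receptor (MC4R) | also added = Melanotan II challenge | dosing = single nominal compound dose of 6.5 µM | detection = TR-FRET with Eu-cAMP and labeled anti-cAMP, 671 nm | replication = singlicate | timing = compound 30 min, challenge 1 h, detection 1 h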
AHR activator – activators of human aryl hydrocarbon receptor. AHR-responsive luciferase reporter cells, luminescence. activation, % at 5 µM. 320,000 tested, 2.5% active. AID 2796; in the data active = activation above about 47%;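 also: 0% = vehicle wells and 100% = reference agonist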
GAA850 FXN act – frataxin GAA850 promoter activation. HEK293 lucGAA850 FXN promoter luciferase reporter, 24 h; percent of 10 µM SAHA response. activation, % at 6 µM. 360,000 tested, 0.56% active. AID 540364;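 active = activation above the average of all compounds screened plus 3 SD, cutoff fixed separately per campaign, cut at about 7.5% in these data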;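 also: 0% = DMSO wells and 100% = 10 µM SAHA wells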
m5-HT2A agonist – agonists of mouse serotonin 5-HT2A receptor (HTR2A); P35363; CHO-K1 mHTR2A beta-arrestin complementation, luminescence; percent of 30 µM serotonin response; activation, % at 7.6 µM; 360,000 tested, 0.66% active; AID 624169;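 active = activation above a run cutoff, the mean activation of all tested compounds plus 3 SD, cut at about 14% in these data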;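 also: 0% = plate median of compound wells and 100% = 30 µM serotonin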
Target sequence (P35363 whole entry, looked up): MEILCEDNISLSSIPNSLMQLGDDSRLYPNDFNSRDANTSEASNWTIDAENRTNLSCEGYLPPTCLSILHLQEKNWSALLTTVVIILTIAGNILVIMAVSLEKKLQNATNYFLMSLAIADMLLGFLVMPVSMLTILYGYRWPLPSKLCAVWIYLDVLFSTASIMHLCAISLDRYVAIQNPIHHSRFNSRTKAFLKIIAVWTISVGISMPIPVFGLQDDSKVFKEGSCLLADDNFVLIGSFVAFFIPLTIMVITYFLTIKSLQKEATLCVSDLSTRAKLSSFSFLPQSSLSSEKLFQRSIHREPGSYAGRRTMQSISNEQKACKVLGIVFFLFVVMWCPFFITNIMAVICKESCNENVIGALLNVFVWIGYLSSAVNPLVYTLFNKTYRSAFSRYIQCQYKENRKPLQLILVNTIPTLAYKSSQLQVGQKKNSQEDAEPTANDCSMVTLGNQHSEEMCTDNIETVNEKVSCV
MC4R ag barr – activates human MC4R beta-arrestin recruitment; activation, % at 8.9 µM; U2OS MC4R beta-arrestin complementation, luminescence; percent of melanotan II response, DMSO zero; 360,000 tested, 0.98% active; AID 540308;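 active = activation above a per-plate cutoff, the mean activation of sample wells on that plate plus 3 SD, cut at about 8% in these data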
AHR act confirm – confirmation of human aryl hydrocarbon receptor activators; shares compounds with AHR activator; human cells, AHR-responsive luciferase reporter, luminescence; activation, % at 9 µM; 2,300 tested, 87% active; AID 2845; in the data active = activation above about 49%;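 also: HepG2 hepatoma cells carrying a DRE-driven firefly luciferase reporter; 0% = vehicle wells and 100% = reference agonist wells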
PXR act counter – PXR activation, counter-screen for AHR activators | AID 434939 | cell-based PXR reporter, luciferase luminescence | activation, % at 11.6 µM | shares compounds with AHR activator | 2,300 tested, 88% active; in the data active = activation above about 11%;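 also: human hepatoma DPX-2 cells expressing full-length human PXR; 0% = DMSO and 100% = reference agonist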
Active calls of the source: *; . = no result given.

SMILES	MC4R antagonist	AHR activator	GAA850 FXN act	m5-HT2A agonist	MC4R ag barr	AHR act confirm	PXR act counter
Cc1cncc(N2CCN(c3ccccn3)CC2)n1	-1	.	0	0	-2	.	.
COC(=O)c1c(-c2ccccc2OC)sc2cc3c(cc12)OCO3	7	108*	1	4	1	92*	226*
Nc1cccc(-c2nc3ccccc3s2)c1	1	116*	3	0	-1	96*	8
CCN(C(=O)CSc1nnc(-c2ccc(OC)cc2)n1C(C)C)C1CCS(=O)(=O)C1 (stereo not given)	9	0	0	5	-1	.	.
CC1=NN(c2ccccc2)C(=O)/C1=C/c1cccs1	7	84*	2	-1	1	87*	37*
COc1ccc(NC(=O)Nc2cccc3c2O[C@H](CN(C)S(C)(=O)=O)[C@@H](C)CN([C@H](C)CO)C3=O)cc1	2	0	1	0	0	.	.
Cc1cc(C(=O)N/N=C/c2ccccn2)n[nH]1	5	11	2	2	-2	.	.
COc1ccccc1C(=O)Nc1ccnn1C1CCN(C2CCCCC2)CC1	2	.	1	-1	-1	.	.
Cc1ccc(NC(=O)COc2ccc3c(c2)OCO3)c(Cl)c1	-2	0	5	3	5	.	.
COc1ccccc1N=CC1=C(O)CC(c2ccccc2)CC1=O (stereo not given)	-17	100*	-2	4	1	94*	13*
Fc1ccc(-c2csc(NC(=S)Nc3ccccc3)n2)cc1	4	84*	2	-2	8	79*	32*
O=C(Nc1nc2c(Cl)cccc2s1)c1ccc([N+](=O)[O-])o1	13	5	0	-3	1	.	.
COc1cc(/C=C2\C(=N)N3N=C(S(C)(=O)=O)SC3=NC2=O)ccc1OCCOc1ccccc1C	10	7	2	-2	1	.	.
O=C1c2ccccc2C(=O)N1CCc1ccccn1	0	99*	1	-2	-1	100*	10*
COc1cc(O)cc2c1[C@@H]1Oc3c(ccc(O)c3CC=C(C)C)[C@@H]1CO2	18	2	0	-5	1	.	.
Cc1ccc(S(=O)(=O)c2nc(/C=C/c3ccccc3)oc2N2CCC(C(N)=O)CC2)cc1	7	.	4	2	-2	.	.
COc1ccc(-c2sc3cc4c(cc3c2C#Cc2cncn2C)OCO4)cc1	4	82*	1	6	-1	103*	15*
COC(=O)c1ccc(CNC(=O)COC(=O)/C=C/c2cccc(OC)c2)cc1	1	.	-1	4	0	.	.
C/C(=N\NC(=O)c1c[nH]c2ccccc12)c1ccc(C)s1	2	92*	7	4	-2	126*	59*
c1ccc2[nH]c(CSc3nnc(-c4ccncc4)o3)nc2c1	-4	26	-6	-1	-1	.	.
O=C(NCCCn1ccnc1)c1ccco1	3	4	0	-1	-1	.	.
Cc1cc(C)n2nc(C(=O)OCC(=O)N3CC(C)CC(C)C3)nc2n1 (stereo not given)	8	0	0	0	-2	.	.
Cc1ccc(C(=O)NN=Cc2ccc3c(c2)OCO3)cc1	1	.	6	0	-1	.	.
COc1ccc(NC(=O)Cn2c(CCC(=O)O)ccc2-c2ccccc2)cc1	16	0	-2	-6	-1	.	.
CC1=NNC(=O)C1CC(=O)N/N=C/C(Br)=C/c1ccccc1 (stereo not given)	2	0	4	1	1	.	.
SMILES	MC4R antagonist	AHR activator	GAA850 FXN act	m5-HT2A agonist	MC4R ag barr	AHR act confirm	PXR act counter
Cc1nc2cc(-c3ccc(Cl)cc3)nn2c(NCCN(C)C)c1C	-1	114*	5	-5	1	102*	15*
O=C(NNC(=S)Nc1ccccc1)c1cc(Br)ccc1Cl	-3	103*	0	0	-1	91*	83*
O=[N+]([O-])c1cc(Cl)ccc1N1CCCC1	0	12	2	-2	-1	.	.
COc1ccc(NC(=O)c2ccc(Cl)nc2)cc1S(=O)(=O)N1CCOCC1	21	92*	0	-1	0	102*	21*
Cn1c(-c2ccsc2)c(-c2cccs2)c2cc(-c3ccc4[nH]ccc4c3)ccc21	7	35	0	2	-1	.	.
Cc1ccnc2ccc(-c3nc4ccccc4o3)cc12	14	87*	6	3	0	183*	54*
Cc1cccc(C)c1OCc1nc2ccccc2c(=O)n1/N=C/c1c[nH]c2ccccc12	9	102*	-3	1	2	32	112*
O=C(Nc1cccc(N2CCCC2)c1)c1cccs1	6	88*	2	1	-1	92*	37*
O=C(c1ccco1)c1coc2c1cc(O)c1ccccc12	4	89*	2	3	0	120*	18*
O=C(NCCc1csc(-c2ccccc2)n1)c1c(F)cccc1F	14	-1	-2	-3	1	.	.
CCN1CCn2c3c(c4cc(C)ccc42)CCCC31 (stereo not given)	-4	81*	1	12	4	105*	11*
O=C(CN1CCCC1)Nc1nnc(-c2cccs2)s1	18	126*	1	3	4	125*	16*
Nc1ccc(Nc2nc(-c3cccs3)cs2)cc1	-1	117*	7	-5	-2	12	16*
NNc1nc2sc3c(c2c(=O)[nH]1)CCc1ccccc1-3	-4	133*	3	-1	-3	78*	.
O=C(c1ccco1)N1CCc2[nH]nc(-c3ccccc3)c2C1	3	-4	3	-4	-1	.	.
O=C(/C=C/c1ccco1)NC(=S)Nc1cccc(-c2nc3ccccc3s2)c1	-6	82*	-4	-2	-2	118*	33*
C=CCCC(=O)Nc1nc(C)c(-c2csc(Nc3cccc(OC)c3)n2)s1	9	301*	0	3	0	100*	14*
Cc1ccccc1NC(=O)Nc1nc(C(N)Cc2ccccc2)cs1 (stereo not given)	-1	.	-3	-4	2	.	.
S=C1NC(c2cccs2)=CC(c2ccc(Br)cc2)N1 (stereo not given)	7	117*	1	3	1	111*	60*
CCc1nc2ccc(C(=O)Nc3cccc(OC)c3)cn2c1N(CC)CCN(C)C	2	.	-1	-2	-1	.	.
Cc1cc(-c2nc3ccccc3o2)c2ccccc2n1	7	105*	6	4	-2	135*	11*
COc1ccc(CNc2ncc(-c3ccc(Cl)cc3)n2C)c(OC)c1OC	10	1	-1	-8	0	.	.
O=C(O/N=C(\c1ccccc1)c1ccncc1)c1ccccc1Cl	-1	2	1	1	-1	.	.
